Results published in ChEMBL document CHEMBL4033629, “Synthesis, biological evaluation and molecular modeling of 2-Hydroxyisoquinoline-1,3-dione analogues as inhibitors of HIV reverse transcriptase associated ribonuclease H and polymerase” (Eur J Med Chem, 2017).
Active and inactive are the calls of the source. The calls are words filed in the database; no cut-off is given here.

How the values were obtained:
[1] = system: Human immunodeficiency virus 1; test: Antiviral activity against HIV1 3B infected in human CEM-SS cells assessed as inhibition of viral-induced cytopathic effect at 10 uM by colorimetric method; assay type: functional, cell-based
Method in brief: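 CEM-SS cells were mixed with HIV-1 IIIB and test compound at 10 µM and incubated 6 days. Virus was pre-titered so that virus control wells lost 70 to 95% of cell viability. Each plate had cell-only, virus, compound toxicity and compound colorimetric control wells. Protection from virus-induced cytopathic effect was read colorimetrically.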

[2] = Inhibition of full length HIV reverse transcriptase polymerase activity; set-up: species or system Human immunodeficiency virus
Method in brief: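 RT was pre-incubated with primer-template duplex before compound was tested. The IC50 is the concentration giving 50% inhibition. It is reported as mean ± SD from three independent experiments for some analogues, and as the mean of two independent experiments for others.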

[3] = Inhibition of full length HIV RT-RNase H activity using 18-nucleotide 3'-fluorescein-labeled RNA/5'-dabsyl-labeled DNA hybrid as substrate; set-up: species or system Human immunodeficiency virus
Method in brief: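 Duplex substrate reports random internal RNA cleavage. A known RNase H inhibitor served as positive control. IC50 is the concentration giving 50% inhibition, reported as the mean of two or three independent experiments.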

Compound | Activity [1] | IC50 [2] [µM] | IC50 [3] [µM]
O=C1Cc2cc(-c3ccc(F)c(F)c3)ccc2C(=O)N1O | inactive | 2.1 | 1.3
COc1cc2c(cc1-c1ccccc1)CC(=O)N(O)C2=O | inactive | 8.1 | 1.3
O=C1Cc2c(Cc3ccc(Br)cc3)cccc2C(=O)N1O | inactive | 1.4 | 0.6
O=C(Nc1ccc2c(c1)CC(=O)N(O)C2=O)c1ccc(F)cc1 | inactive | 0.8 | 0.2
O=C1Cc2c(cccc2-c2ccc(F)cc2F)C(=O)N1O | inactive | 25 | 1.5
O=C1Cc2c(cccc2-c2ccco2)C(=O)N1O | inactive | 2.1 | 2
O=C1Cc2cc(-c3cccs3)ccc2C(=O)N1O | inactive | 1.7 | 1.7
COc1cc2c(cc1-c1ccc(F)cc1F)CC(=O)N(O)C2=O | inactive | 2.9 | 1.6
O=C1Cc2c(Cc3ccc(F)cc3F)cccc2C(=O)N1O | inactive | 9.3 | 0.82
Cc1ccc(Cc2cccc3c2CC(=O)N(O)C3=O)cc1 | inactive | 8 | 1
O=C1Cc2ccc(-c3ccco3)cc2C(=O)N1O | inactive | 1.3 | 1.2
O=C(Nc1ccc2c(c1)CC(=O)N(O)C2=O)c1ccccc1 | inactive | 0.4 | 0.2
O=C1Cc2c(Cc3ccc(C(F)(F)F)cc3)cccc2C(=O)N1O | inactive | 7.4 | 0.83
O=C1Cc2cc(-c3ccc4c(c3)OCO4)ccc2C(=O)N1O | inactive | 1.7 | 1.2
O=C1Cc2ccc(-c3ccc(F)c(F)c3)cc2C(=O)N1O | inactive | 2.8 | 2
O=C1Cc2c(cccc2-c2ccccc2)C(=O)N1O | inactive | > 25 | 1.4
O=C1Cc2ccc(-c3cccs3)cc2C(=O)N1O | inactive | 2.5 | 1.7
O=C1Cc2cc(-c3ccoc3)ccc2C(=O)N1O | inactive | 2 | 1.4
O=C1Cc2cc(-c3csc4ccccc34)ccc2C(=O)N1O | inactive | 1.3 | 1.1
O=C(Cc1ccccc1)Nc1ccc2c(c1)CC(=O)N(O)C2=O | inactive | 1.4 | 0.2
O=C1Cc2cc(-c3ccco3)ccc2C(=O)N1O | inactive | 1.5 | 1.1
O=C1Cc2cc(-c3cc4ccccc4o3)ccc2C(=O)N1O | inactive | 1.5 | 1.1
COc1cc2c(cc1-c1ccco1)CC(=O)N(O)C2=O | inactive | 6.2 | 1.6
O=C1Cc2ccc(-c3cc4ccccc4o3)cc2C(=O)N1O | inactive | 1.6 | 0.9
O=C(Cc1ccc(F)cc1)Nc1ccc2c(c1)CC(=O)N(O)C2=O | inactive | 1.7 | 0.3
O=C1Cc2ccc(I)cc2C(=O)N1O | inactive | 1.9 | 1.4
COc1cc2c(cc1-c1ccc(F)cc1)CC(=O)N(O)C2=O | inactive | 3.7 | 1.4
O=C1Cc2cc(-c3cccc4c3sc3ccccc34)ccc2C(=O)N1O | inactive | 1.6 | 1.8
